From PubChem BioAssay
Active and inactive are the calls of the source.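 The calls were made as follows, unless noted: active = potentiation averaged over duplicate wells exceeding buffer-only control mean by more than 3 SD; inactive = the rest.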

Tested on: not listed separately
Experiment: thallium flux activation in parental CHO cells, counter-screen for KCNQ1 potentiator project (AID 493006;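 active = duplicate-averaged activation above buffer control mean plus 5 SD of those controls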;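 as to activation: fluorescence ratio of max minus min over baseline after K+ and Tl+ depolarization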)
Conditions: parental CHO-K1 cells, FluxOR thallium flux, at 10 µM; stronger effect = higher value
Outline: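 Material: parental CHO-K1 cells, FluxOR dye-loaded; Also added: Potassium/thallium depolarization pulse; Schedule: overnight 37 °C plating, 90 min dye, 20 min dark compound; Signal: kinetic FluxOR fluorescence, 10 s baseline, 110 s after stimulus.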

Compound	activation	outcome
COc1cccc(-c2nnc(Nc3nc4c(F)cccc4s3)o2)c1	278% (active)	–
COC(=O)c1c(NS(=O)(=O)Cc2ccccc2)sc2c1CCCC2	196% (active)	–
CC(C)c1nc2n[nH]c(N)c2c2c1CCCC2	–	inactive
COc1ccc(OC)c(/C=C2\SC(=S)N(NS(=O)(=O)c3ccc(C)cc3)C2=O)c1	166% (active)	–
CC1(c2ccc(OC(F)F)cc2)NC(=O)N(CC(=O)Nc2ccc(OC(F)F)cc2)C1=O (stereo not drawn)	–	inactive
COc1ccc(NS(=O)(=O)c2ccc(N/N=C(\C)c3ccncc3)c([N+](=O)[O-])c2)cc1	–	inactive
COCCn1c(SCC(=O)NCc2ccc3c(c2)OCO3)nnc1C(C)C	–	inactive
Cc1sc2nc(CN3CCOCC3)[nH]c(=S)c2c1C	312% (active)	–
CN(C)c1ccc(-c2nn3c(-c4ccccc4Cl)nnc3s2)cc1	–	inactive
COc1ccc(-c2csc(NC(=O)C3=NN(c4ccccc4)C(=O)CC3)n2)cc1	–	inactive
O=C(NC(=S)Nc1ccccc1N1CCOCC1)c1ccc(-c2ccccc2F)o1	147% (active)	–
O=c1c2cc(NC(=S)NCCCN3CCC(Cc4ccccc4)CC3)ccc2nc2n1CCCCC2	–	inactive
Cc1ccc(Oc2ccc(NC(=O)Cn3ccsc3=N)cc2)cc1	–	inactive
Cc1ccc(N=Cc2cc(Br)cc(Cl)c2O)cc1	201% (active)	–
O=C(NC(=S)N1CCc2ccccc21)c1ccccc1Br	537% (active)	–
CCCCn1c(SCC(N)=O)nc2ccc(N3CCOCC3)cc2c1=O	–	inactive
O=C(NC(=S)Nc1nc2ccccc2s1)c1cccs1	400% (active)	–
Cc1nc2ccccn2c1C(=O)N/N=C/c1ccccc1	–	inactive
CC1Cc2ccccc2N1C(=S)NC(=O)c1cccc(Br)c1 (stereo not drawn)	726% (active)	–
CC(=O)N1CCN=C1SCc1ccc(F)cc1	355% (active)	–
COc1ccccc1C(=O)NC(=S)NNC(=O)c1sc2ccccc2c1Cl	358% (active)	–
Cc1c(N=Cc2cc(Br)cc(Br)c2O)cccc1C(=O)O	–	inactive

Biological target: Potassium voltage-gated channel subfamily KQT member 1 (Homo sapiens) (UniProt P51787)
Experiment: KCNQ1 potassium channel potentiators, confirmation, FluxOR thallium flux, CHO cells, duplicates (AID 493007);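 as to outcome: cells depolarized by a potassium plus thallium sulfate stimulus after compound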
Conditions: KCNQ1 cell line, FluxOR thallium flux fluorescence, at 10 µM; stronger effect = higher value, % of reference activator effect, buffer zero
Outline: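 System: KCNQ1-expressing CHO cell line; technique: kinetic thallium influx fluorescence with FluxOR dye, 10 s baseline, 110 s post-stimulus; timing: dye 90 min then compound 20 min, both at room temperature; controls: buffer-only wells as 0% and R-L3 activator as 100%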

Sequence of Potassium voltage-gated channel subfamily KQT member 1 (Homo sapiens) (P51787 whole entry, looked up): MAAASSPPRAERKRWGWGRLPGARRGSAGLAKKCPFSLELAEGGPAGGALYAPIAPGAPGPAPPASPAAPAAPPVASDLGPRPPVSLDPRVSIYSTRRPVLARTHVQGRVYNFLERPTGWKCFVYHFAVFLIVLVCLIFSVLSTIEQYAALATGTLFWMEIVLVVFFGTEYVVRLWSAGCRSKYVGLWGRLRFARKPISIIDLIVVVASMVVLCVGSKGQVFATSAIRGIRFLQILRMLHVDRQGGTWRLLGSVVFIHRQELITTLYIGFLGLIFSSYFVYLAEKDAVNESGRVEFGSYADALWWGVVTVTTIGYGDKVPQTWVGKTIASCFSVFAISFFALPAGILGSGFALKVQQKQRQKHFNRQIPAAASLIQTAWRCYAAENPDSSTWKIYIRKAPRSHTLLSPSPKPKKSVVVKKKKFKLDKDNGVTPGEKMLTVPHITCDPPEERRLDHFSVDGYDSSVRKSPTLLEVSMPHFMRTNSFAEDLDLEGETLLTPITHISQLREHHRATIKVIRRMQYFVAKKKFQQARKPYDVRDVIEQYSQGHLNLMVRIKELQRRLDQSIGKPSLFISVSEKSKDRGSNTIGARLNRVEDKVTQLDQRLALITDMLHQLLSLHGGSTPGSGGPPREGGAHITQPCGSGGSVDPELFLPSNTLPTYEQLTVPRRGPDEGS

Compound	outcome	potentiation
C[C@@H](NC(=O)OC(C)(C)C)c1nnc(S(=O)(=O)Cc2ccccc2)o1	inactive	–
COc1ccc(N=Nc2ccc(O)c3ncccc23)cc1	–	90% (active)
O=C(Nc1ccc(N2CCN(c3ccc(O)cc3)CC2)cc1)Oc1ccccc1	inactive	–
OCCCCNCc1ccc(OCc2ccc(Cl)cc2)cc1	–	292% (active)
Cc1cccc(CC2CC(=O)N(c3ccc(C)cc3Br)C2=O)c1 (stereo not drawn)	inactive	–
CCCN(CCC)C(=S)NC(=O)c1ccc(-c2ccccc2)cc1	–	248% (active)
COc1cc(C(=O)NC(=S)NC(C)C)cc(OC)c1OC	inactive	–
O=C(Nc1nc2c(F)cc(F)cc2s1)C1COc2ccccc2O1 (stereo not drawn)	–	68.5% (active)
CCOC(=O)c1sc(N2N=C(C)C(N=Nc3cccc(C)c3)C2=O)nc1C (stereo not drawn)	–	31% (active)
O=C(NC(=S)Nc1ccccc1)c1cc(-c2ccccc2)nc2ccccc12	–	75% (active)
Cc1ccccc1OCc1nnc(SCCN2CCCC2)n1-c1ccccc1	inactive	–
CCOC(=O)c1cnc(SCC(=O)Nc2nc(C)c(C)s2)nc1N	inactive	–
O=[N+]([O-])c1ccc(/C=C/C2=NN(c3ccccc3)C(c3ccco3)C2)o1 (stereo not drawn)	inactive	–
CC(C)COn1c(=S)[nH]c2ccccc2c1=O	inactive	–
C/C(=N\Nc1nc2ccccc2[nH]1)c1ccc(Cl)s1	inactive	–
CC(O)Cc1cn([C@@H](CCCCN)C(=O)N2CCNCC2)nn1 (stereo partly drawn)	inactive	–
O=P(CCCCCCCCCP(=O)(c1ccccc1)c1ccccc1)(c1ccccc1)c1ccccc1	–	96.5% (active)
CCOC(=O)C1(CCCc2ccccc2)CCN(Cc2cnc(C)s2)CC1	inactive	–
COc1cccc(-c2nnc(Nc3nc4c(F)cccc4s3)o2)c1	–	91.5% (active)
COC(=O)c1c(NS(=O)(=O)Cc2ccccc2)sc2c1CCCC2	–	136% (active)
CC(C)c1nc2n[nH]c(N)c2c2c1CCCC2	inactive	–
COc1ccc(OC)c(/C=C2\SC(=S)N(NS(=O)(=O)c3ccc(C)cc3)C2=O)c1	–	102% (active)
CC1(c2ccc(OC(F)F)cc2)NC(=O)N(CC(=O)Nc2ccc(OC(F)F)cc2)C1=O (stereo not drawn)	inactive	–
COc1ccc(NS(=O)(=O)c2ccc(N/N=C(\C)c3ccncc3)c([N+](=O)[O-])c2)cc1	inactive	–
COCCn1c(SCC(=O)NCc2ccc3c(c2)OCO3)nnc1C(C)C	inactive	–
Cc1sc2nc(CN3CCOCC3)[nH]c(=S)c2c1C	–	69.5% (active)
